Test results as given in ChEMBL document CHEMBL1122917, “Vinblastin-23-oyl amino acid derivatives: chemistry, physicochemical data, toxicity, and antitumor activities against P388 and L1210 leukemias” (J Med Chem, 1985).
Values joined by “and” are separate entries in the source; they are usually repeats but may differ in a detail not shown here. Equal entries are not always repeated.

Columns and labels:
[1] = Acute iv toxicity against CD1 strain of 40 mice after 4 doses of injection; format: organism-based; details: CD1, mouse, in vivo
Procedure, shortened: (§1)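 Acute toxicity in Swiss, CD1 or NMRI mice. Drugs given iv as sulfate salts. LD50 taken at day 14 from several dose levels, with 40–[…] mice per drug and strain.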

[2] = Acute iv toxicity against mice after a dose of injection; format: organism-based; details: mouse, in vivo
Mus musculus [3] = assay: Percent increase in life span at dose 6 mg/kg/day in 10 mice implanted with P388 leukemia cell line; format: functional
Procedure, shortened: (§2)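 Female DBA2 mice inoculated iv on day 0 with 10^4 P388 cells; single iv treatment on day 1 with drug as sulfate salt in physiological saline. Survival followed; %ILS from all deaths and survivors as (T/C × 100) − 100, maximal MST 30 days; survivors counted on days 30 and 60. Most experiments confirmed three times.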

Mus musculus [4] = assay: Number of survivors of DBA2 mice on 60th day after inoculation with L1210 leukemia cell line intraperitoneally at a dose of 2 mg/kg/day; 0/10; format: functional; details: route intraperitoneal
Mus musculus [5] = assay: Percent increase in life span of DBA2 mice after inoculation with L1210 leukemia intravenously at a dose of 3 mg/kg per day; format: functional; details: route intravenous
Procedure, shortened: (§3)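 Female DBA2 mice inoculated iv on day 0 with 10^4 L1210 cells; drugs given iv as sulfate salts in physiological saline, mostly once on day 1. %ILS from all deaths and survivors as (T/C × 100) − 100; survivors scored on days 30 and 60.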

Mus musculus [6] = assay: Percent increase in life span of DBA2 mice after inoculation with L1210 leukemia intravenously at a dose of 4 mg/kg per day; format: functional; details: route intravenous; procedure, shortened: as §3
Mus musculus [7] = assay: Percent increase in life span of DBA2 mice after inoculation with L1210 leukemia intravenously at a dose of 5 mg/kg per day; format: functional; details: for ILS at 5 mg/kg/day: Mus musculus, L1210, iv; procedure, shortened: as §3
Mus musculus [8] = assay: Percent increase in life span of DBA2 mice after inoculation with L1210 leukemia intravenously at a dose of 6 mg/kg per day; format: functional; details: route intravenous; procedure, shortened: as §3
Mus musculus [9] = assay: Percent increase in life span of DBA2 mice after inoculation with L1210 leukemia intravenously at a dose of 7 mg/kg per day; format: functional; details: route intravenous; procedure, shortened: as §3
Mus musculus [10] = assay: Number of survivors on 60th day at dose 6 mg/kg/day in 10 mice implanted with P388 leukemia cell line; 0/10; format: functional
Mus musculus [11] = assay: Percent increase in life span at dose 7 mg/kg/day in 10 mice implanted with P388 leukemia cell line; format: functional; procedure, shortened: as §2
Mus musculus [12] = assay: Percent increase in life span at dose 8 mg/kg/day in 10 mice implanted with P388 leukemia cell line; format: functional; procedure, shortened: as §2
Mus musculus [13] = assay: Number of survivors of DBA2 mice on 30th day after inoculation with L1210 leukemia cell line intravenously at a dose of 4 mg/kg/day; 0/10; format: functional; details: route intravenous
Mus musculus [14] = assay: Number of survivors of DBA2 mice on 30th day after inoculation with L1210 leukemia cell line intravenously at a dose of 5 mg/kg/day; 0/10; format: functional; details: route intravenous
Mus musculus [15] = assay: Number of survivors of DBA2 mice on 30th day after inoculation with L1210 leukemia cell line intravenously at a dose of 7 mg/kg/day; 0/10; format: functional; details: route intravenous
Mus musculus [16] = assay: Percent increase in life span at dose 3 mg/kg/day in 10 mice implanted with P388 leukemia cell line; format: functional; procedure, shortened: as §2
Mus musculus [17] = assay: Percent increase in life span at dose 4 mg/kg/day in 10 mice implanted with P388 leukemia cell line; format: functional; details: for ILS at 4 mg/kg/day: Mus musculus, P388; procedure, shortened: as §2
Mus musculus [18] = assay: Percent increase in life span at dose 4 mg/kg/day in 10 mice implanted with P388 leukemia cell line for 1st scheduled day; format: functional
Procedure, shortened: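 Female DBA2 mice inoculated iv on day 0 with 10^5 P388 cells; iv dosing of sulfate salts in physiological saline on day 1 only or on days 1, 8 and 15. %ILS from all deaths and survivors as (T/C × 100) − 100, maximal MST 60 days; survivors scored on day 60.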

Mus musculus [19] = assay: Percent increase in life span at dose 5 mg/kg/day in 10 mice implanted with P388 leukemia cell line; format: functional; procedure, shortened: as §2
Mus musculus [20] = assay: Number of survivors on 60th day at dose 4 mg/kg/day in 10 mice implanted with P388 leukemia cell line; 0/10; format: functional
Mus musculus [21] = assay: Number of survivors of DBA2 mice on 30th day after inoculation with L1210 leukemia cell line intraperitoneally at a dose of 2 mg/kg/day; 0/10; format: functional; details: route intraperitoneal
Mus musculus [22] = assay: Number of survivors of DBA2 mice on 30th day after inoculation with L1210 leukemia cell line intraperitoneally at a dose of 3 mg/kg/day; 0/10; format: functional; details: route intraperitoneal
Mus musculus [23] = assay: Number of survivors on 30th day at dose 4 mg/kg/day in 10 mice implanted with P388 leukemia cell line; 0/10; format: functional
Mus musculus [24] = assay: Number of survivors of DBA2 mice on 60th day after inoculation with L1210 leukemia cell line intravenously at a dose of 4 mg/kg/day; 0/10; format: functional; details: route intravenous
Mus musculus [25] = assay: Number of survivors of DBA2 mice on 60th day after inoculation with L1210 leukemia cell line intravenously at a dose of 5 mg/kg/day; 0/10; format: functional; details: route intravenous
Mus musculus [26] = assay: Number of survivors of DBA2 mice on 60th day after inoculation with L1210 leukemia cell line intravenously at a dose of 6 mg/kg/day; 0/10; format: functional; details: route intravenous
Mus musculus [27] = assay: Number of survivors of DBA2 mice on 60th day after inoculation with L1210 leukemia cell line intravenously at a dose of 7 mg/kg/day; 0/10; format: functional; details: route intravenous
Mus musculus [28] = assay: Number of survivors of DBA2 mice on 60th day after inoculation with L1210 leukemia cell line intravenously at a dose of 9 mg/kg/day; 0/10; format: functional; details: route intravenous
Procedure, shortened: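 Female DBA₂ mice received 10⁴ L1210 cells iv on day 0. Compounds were given iv as sulfate salts in physiological saline, as a single dose on day 1 (mg/kg per day). Groups were 10 mice. Survivors were counted on day 60. Cells were maintained by ip passage in DBA₂ mice.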

[29] = Acute iv toxicity against rat after a dose of injection; format: organism-based; details: in vivo
[30] = Acute iv toxicity against NMRI strain of 100 mice after 7 doses of injection; format: organism-based; details: mouse, in vivo; procedure, shortened: as §1
Mus musculus [31] = assay: Number of survivors of DBA2 mice on 60th day after inoculation with L1210 leukemia cell line intravenously at a dose of 3 mg/kg/day; 0/10; format: functional; details: route intravenous
Mus musculus [32] = assay: Percent increase in life span of BDF1 mice after inoculation with P388 leukemia intraperitoneally at a dose of 2 mg/kg per day; details: P388, ip
Mus musculus [33] = assay: Percent increase in life span of BDF1 mice after inoculation with P388 leukemia intraperitoneally at a dose of 3 mg/kg per day; details: P388, ip
Mus musculus [34] = assay: Number of survivors on 60th day at dose 2 mg/kg/day in 10 mice implanted with P388 leukemia cell line; 0/10; format: functional
Mus musculus [35] = assay: Number of survivors on 60th day at dose 8 mg/kg/day in 10 mice implanted with P388 leukemia cell line; 0/10; format: functional; procedure, shortened: as §2
Mus musculus [36] = assay: Number of survivors on 60th day at dose 7 mg/kg/day in 10 mice implanted with P388 leukemia cell line; 0/10; format: functional; procedure, shortened: as §2

Row | Structure (SMILES) | LD50 [2] [mg/kg] | ILS at 6 mg/kg/day (Mus musculus [3]) [%] | ILS at 4 mg/kg/day (Mus musculus [6]) [%] | ILS at 5 mg/kg/day (Mus musculus [7]) [%] | ILS at 7 mg/kg/day (Mus musculus [9]) [%] | Survivors (Mus musculus [10]) | ILS at 7 mg/kg/day (Mus musculus [11]) [%] | ILS at 8 mg/kg/day (Mus musculus [12]) [%] | Survivors (Mus musculus [13]) | Survivors (Mus musculus [14]) | Survivors (Mus musculus [15]) | ILS at 5 mg/kg/day (Mus musculus [19]) [%] | Survivors (Mus musculus [21]) | Survivors (Mus musculus [23]) | Survivors (Mus musculus [24]) | Survivors (Mus musculus [25]) | Survivors (Mus musculus [27]) | LD50 [29] [mg/kg] | Survivors (Mus musculus [31]) | ILS at 2 mg/kg/day (Mus musculus [32]) [%] | further results
1 | CC[C@]1(O)C[C@@H]2CN(CCc3c([nH]c4ccccc34)[C@@](C(=O)OC)(c3cc4c(cc3OC)N(C)[C@H]3[C@@](O)(C(=O)OC)[C@H](OC(C)=O)[C@]5(CC)C=CCN6CC[C@]43[C@@H]65)C2)C1 [VINBLASTINE] | 10 | 48 | 31.9 | 37 | 35 | 0 | 59.3 | 72.9 | 0 | 0 | 0 | 47.1 | 0 | 0 | 0 | 0 | 0 | 2.9 | 0 | 54 | LD50 [1]: 28 mg/kg; Survivors (Mus musculus [4]): 0; ILS at 3 mg/kg/day (Mus musculus [5]): 30.3%; ILS at 6 mg/kg/day (Mus musculus [8]): 24.7%; ILS at 3 mg/kg/day (Mus musculus [16]): 30.8%; ILS (Mus musculus [17]): 42.3% and 112%; ILS at 4 mg/kg/day (Mus musculus [18]): 52%; Survivors (Mus musculus [20]): 0; Survivors (Mus musculus [22]): 0; Survivors (Mus musculus [26]): 0; Survivors (Mus musculus [28]): 0; LD50 [30]: 27.4 mg/kg; ILS at 3 mg/kg/day (Mus musculus [33]): 63%
2 | CCOC(=O)[C@H](Cc1c[nH]c2ccccc12)NC(=O)[C@@]1(O)[C@H](O)[C@]2(CC)C=CCN3CC[C@@]4(c5cc([C@@]6(C(=O)OC)C[C@H]7C[N@](CCc8c6[nH]c6ccccc86)C[C@](O)(CC)C7)c(OC)cc5N(C)[C@@]14C)[C@@H]32 | – | – | – | – | – | – | – | – | – | – | – | – | – | – | – | – | – | – | – | – | LD50 [1]: 110 mg/kg; LD50 [30]: 269 mg/kg
3 | CC[C@]1(O)C[C@@H]2CN(CCc3c([nH]c4ccccc34)[C@@](C(=O)OC)(c3cc4c(cc3OC)N(C)[C@H]3[C@@](O)(C(N)=O)[C@H](O)[C@]5(CC)C=CCN6CC[C@]43[C@@H]65)C2)C1 [VINDESINE] | 6.3 | 32 | – | – | -9.1 | 0 | 24 | -46 | – | 0 | 0 | 30.2 | 0 | 0 | – | 0 | 0 | 2.6 | 0 | 89.5 | Survivors (Mus musculus [4]): 0; Survivors (Mus musculus [34]): 0; ILS (Mus musculus [7]; route intravenous): 11.5% and 25.7%; ILS at 3 mg/kg/day (Mus musculus [16]): 23%; ILS at 4 mg/kg/day (Mus musculus [17]): 25.5%; ILS at 4 mg/kg/day (Mus musculus [18]): 43%; Survivors (Mus musculus [35]): 0; Survivors (Mus musculus [20]): 0; Survivors (Mus musculus [22]): 0; Survivors (Mus musculus [36]): 0; ILS at 3 mg/kg/day (Mus musculus [33]): 89%
4 | CCOC(=O)[C@@H](NC(=O)[C@@]1(O)[C@H](O)[C@]2(CC)C=CCN3CC[C@@]4(c5cc([C@@]6(C(=O)OC)C[C@H]7C[N@](CCc8c6[nH]c6ccccc86)C[C@](O)(CC)C7)c(OC)cc5N(C)[C@@]14C)[C@@H]32)[C@@H](C)CC | – | 73.5 | 20 | 36 | 27 | 0 | 56 | > 183 | 0 | 0 | 0 | 60.4 | – | 0 | 0 | 0 | 0 | – | – | – | ILS at 6 mg/kg/day (Mus musculus [8]): 41.3%; ILS at 4 mg/kg/day (Mus musculus [17]): 60%; Survivors (Mus musculus [35]): 0; Survivors (Mus musculus [36]): 0; Survivors (Mus musculus [26]): 0; Survivors (Mus musculus [28]): 0
5 | CC[C@]1(O)C[C@H]2CN(CCc3c([nH]c4ccccc34)[C@@](C(=O)OC)(c3cc4c(cc3OC)N(C=O)[C@H]3[C@@](O)(C(=O)OC)[C@H](OC(C)=O)[C@]5(CC)C=CCN6CC[C@]43[C@@H]65)C2)C1 [VINCRISTINE] | 1 | – | 24 | 36 | – | – | – | – | 0 | 0 | – | – | 0 | – | 0 | 0 | – | 1 | 0 | 53 | Survivors (Mus musculus [34]): 0; ILS at 3 mg/kg/day (Mus musculus [5]): 28.8%
